# B1: NELF-E aptamer (parent)
# chain: CCCAACGACUGCCGAGCGAGAUUACGCUUGAGCGCCCCACUGAGGAUGCCCACGGGCGAUUGGGGCACGG
# Variants of: B1
# Test: HiTS-RAP
# Details: with NELF-E (Drosophila)
# Outline: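 Aptamer DNA templates carrying a T7 promoter and ter site were sequenced on an Illumina GAIIx flowcell, then transcribed in situ by T7 RNA polymerase and halted by GST-Tus (30 minutes, 37°C). Clusters were imaged after 30-minute room-temperature equilibration with NELF-E-mOrange at 0.064 to 1000 nM in HEPES binding buffer, and only the first binding curve was used. Intensities were normalised to sequencing intensity and averaged per sequence. Kd came from weighted Hill fits, keeping fits with variance below 1,000,000.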
row,Variant,Kd [nM]
1,CCCAUCGACUACCGAGCGAGAUUACGCUUGAGCGCCCCACUGAGGAUGCCCACGGGCGAUUGGGGCACGG [A5U G11A],7.76
2,CCCAACGUCUGCCGAGCGAGAUUAGGCUUGAGCGCCCCACUGAGGAUGCCCACGGGCGAUUGGGGCACGG [A8U C25G],6.83
3,CCCAACGACUGCCGAGGGAGAUUACGCUUGAGCGCCCCACUGAGGAUGCCCACGUGCGAUUGGGGCACGG [C17G G55U],7.51
4,CCCAACGACUGCCGAGCGAGAUUACGCUUGAGCGCCCCACGGAGGAUGCCCACGGGCGAUUAGGGCACGG [U41G G62A],19.9
5,CCCAACGACUGCCGAGCGAGAGUACGCUUGGGCGCCCCACUGAGGAUGCCCACGGGCGAUUGGGGCACGG [U22G A31G],6.63
6,CCCAACGAGUGCCGAGCGAGAUUACGCUUGAGCGCCCCACUGUGGAUGCCCACGGGCGAUUGGGGCACGG [C9G A43U],80.5
7,CCCAACGACUUCCGAGCGAGAUUACGCUUGAGCGCCCCUCUGAGGAUGCCCACGGGCGAUUGGGGCACGG [G11U A39U],21.3
8,CCCAAGGACUGCCGAGCGAGAUUACGCUUGAGCGCCCCACUGAGGAUGCCCACGGGCGAUUGGCGCACGG [C6G G64C],6.39
9,CCCAACGUCUGCCGAGCGAGAUUACGCUUGAGCGCCCCACUGAGGAUGCCCACGGUCGAUUGGGGCACGG [A8U G56U],6.41
10,CCCUACGACUGCCGAGCGAGAUUACGCUUGAGCGCCCCACGGAGGAUGCCCACGGGCGAUUGGGGCACGG [A4U U41G],6.46
11,CCCAACGACUGCUGAGCGAGAUUACGCUUGAGCGCCCCACUGAGGAUGCCCACAGGCGAUUGGGGCACGG [C13U G54A],8.87
12,CCCAACGACUGGCGAGCGAGAUUACGCUUGAGCGCCCCACUGAGGAUGCCCACGGGCGAUUGGGGCACGG [C12G],5.44
13,CCCAACGACUGCCGAGCGAGAUUACGCUUGAGCGCCCCACUGAGGAUGCCCACGGGCGCUUGGGGCACGG [A59C],110
14,CCCAACGACUGCCGAGCGAGAUGACGCUCGAGCGCCCCACUGAGGAUGCCCACGGGCGAUUGGGGCACGG [U23G U29C],5.67
15,CCCAACUACUGCCGAGCGAGAUUACGCUUGAGCGCCCCACCGAGGAUGCCCACGGGCGAUUGGGGCACGG [G7U U41C],91.2
16,CCCAACGACUGCCGAGCGAGAUUACGCUUGAGCGCCCCACGGAGUAUGCCCACGGGCGAUUGGGGCACGG [U41G G45U],5.07
17,CCCAACGACUGCCGAGUGAGAUUACGCUUGAGCGCCCCACUGAGGAUGCCCACAGGCGAUUGGGGCACGG [C17U G54A],11.6
18,CCCAACGACUGCCGAGCGAGAGUACGCUUGAGCGCCCCACUGAGGAUGCCCACGGGCGAUUGGGCCACGG [U22G G65C],13.4
19,CCCAACGACUGCCGAGCGAGAUUGCGCUUGAGCGCCCCACUGAGGAUGCCCACGGGCGGUUGGGGCACGG [A24G A59G],36.5
20,CCCAACGACUGACGAGCGAGAGUACGCUUGAGCGCCCCACUGAGGAUGCCCACGGGCGAUUGGGGCACGG [C12A U22G],4.37

row,Variant,Kd [nM]
1,CCCAACGACUGCCGAGCGAGAUUACGCUUGAGCGCCCGACUGAGGAUGCCCACGGGCGAUUGGGGCACGG [C38G],5.24
2,CCCAACGACUGCCUAGCGAGAUUGCGCUUGAGCGCCCCACUGAGGAUGCCCACGGGCGAUUGGGGCACGG [G14U A24G],6.51
3,CCCAACGACUGCCGAGCGAGAUUGCGCUUGAGCGCCCCACUGAGGAUGUCCACGGGCGAUUGGGGCACGG [A24G C49U],13.4
4,CCCAACGACUGCCGAGCGAGAUUACGCUUGAGCGCCCCACGGAGGAUGCCUACGGGCGAUUGGGGCACGG [U41G C51U],7.25
5,CCCAACUACUGCCGAGCGAGAGUACGCUUGAGCGCCCCACUGAGGAUGCCCACGGGCGAUUGGGGCACGG [G7U U22G],6.14
6,CCCAACGACUGCCGAGCGAGAUUACGCUAGGGCGCCCCACUGAGGAUGCCCACGGGCGAUUGGGGCACGG [U29A A31G],5.67
7,CCCAAGGACUGCCGAGCGAGAUUACGCAUGAGCGCCCCACUGAGGAUGCCCACGGGCGAUUGGGGCACGG [C6G U28A],5.13
8,CCCAACGACUGCCGUGCGAGAUUACGCUUGAGCGCCCCACGGAGGAUGCCCACGGGCGAUUGGGGCACGG [A15U U41G],6.49
9,CCCAACGACUGCCAAGCGAGAUUACGCCUGAGCGCCCCACUGAGGAUGCCCACGGGCGAUUGGGGCACGG [G14A U28C],7.17
10,CCCAACGACUGCCGAGCGAGAUUACGCUGGAGCGCCCCACUUAGGAUGCCCACGGGCGAUUGGGGCACGG [U29G G42U],10.4
11,CCCAACGACGGCCGAGCGAGAUUACGCUUGAGCGCCCCACUGAUGAUGCCCACGGGCGAUUGGGGCACGG [U10G G44U],9.69
12,CCCAACGACUGCCGAGCGAGAUUACGCCUGAGCGCCCCUCUGAGGAUGCCCACGGGCGAUUGGGGCACGG [U28C A39U],51.1
13,CCCAACGGCUGCCGAGCGAGAUUACGCUUGAGCGCCCCACUGAGGAUGCCCACAGGCGAUUGGGGCACGG [A8G G54A],14.6
14,CCCAACGACUUCCGAGCGAGAUUACGCUUGAGCGCCCCACUAAGGAUGCCCACGGGCGAUUGGGGCACGG [G11U G42A],55.9
15,CCCAACGACUGCGGAGCGAGAUUACGCUUGAGCGCCCCACUGAGGAUGCCCACGGGCGAUUGGGUCACGG [C13G G65U],6.4
16,CCCAACGACUGCCGAGCGAGAUGACGCUUGAGCACCCCACUGAGGAUGCCCACGGGCGAUUGGGGCACGG [U23G G34A],7.56
17,CCCAAGGACUGCCGAGCGAGAUUACGCUUGAGGGCCCCACUGAGGAUGCCCACGGGCGAUUGGGGCACGG [C6G C33G],5.77
18,CCCAACGAGUGCCGAGCGAGAUUACGCUUGAGCGCCUCACUGAGGAUGCCCACGGGCGAUUGGGGCACGG [C9G C37U],16.1
19,CCCAACGACUGCCGAGCGAGAGUACGCUUGAGCGCCCCACUGAGGAUGCCAACGGGCGAUUGGGGCACGG [U22G C51A],8.46
